Source: ChEMBL document CHEMBL3102849, “A heat shock protein 90 inhibitor that modulates the immunophilins and regulates hormone receptors without inducing the heat shock response” (Bioorg Med Chem Lett, 2014)
The source made the active and inactive calls. The rule behind the calls is not given here. Residues, ends and D or L forms follow the SMILES beside them.

What was measured:
[1] = molecular target: Heat shock protein HSP 90-beta (Homo sapiens) (UniProt P08238); experiment: Binding affinity to human Hsp90 assessed as inhibition of interaction with His/GST-tagged recombinant co-chaperone CHIP at 10 uM preincubated for 1 hr followed by co-chaperone addition measured after 1 hr by Western blotting analysis
Method in brief: (§1)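 Purified native hsp90 combined with purified TPR co-chaperone (FKBP51, FKBP52, HOP, Unc45, CHIP, Cyp40 or TOM70), with increasing compound, 0–10 μM; hsp90–co-chaperone binding measured across the range.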

[2] = molecular target: Heat shock protein HSP 90-beta (Homo sapiens) (UniProt P08238); experiment: Inhibition of Hsp90 (unknown origin) at 50 uM preincubated for 1 hr followed by denatured luciferase addition measured at 60 mins by bright glo luciferase refolding assay in presence of Hsp70/Hsp40/HOP relative to control
Method in brief: (§2)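 Pure-protein refolding: heat-denatured firefly luciferase incubated with 0.5μM hsp90, 1μM hsp70, 0.2μM hsp40 and 0.1μM HOP; compound at 50μM; luciferase activity followed over time, expressed versus control; n=3, mean±SEM.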

[3] = molecular target: Heat shock protein HSP 90-beta (Homo sapiens) (UniProt P08238); experiment: Inhibition of Hsp90 in human HeLa cells assessed as downregulation of HSF1 protein expression at 5 uM to 50 uM after 30 hours by Western blotting analysis relative to DMSO-treated control; format: cell-based
Method in brief: (§3)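 HeLa cervical carcinoma cells treated at 5μM and 50μM; cell lysates probed for the heat shock response proteins hsp70, hsp90 and HSF1 by western blot, compared with DMSO.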

[4] = molecular target: Heat shock protein HSP 90-beta (Homo sapiens) (UniProt P08238); experiment: Inhibition of Hsp90 (unknown origin) at 50 uM preincubated for 1 hr followed by denatured luciferase addition measured at 75 mins by bright glo luciferase refolding assay in presence of Hsp70/Hsp40/HOP relative to control; method in brief: as §2
[5] = molecular target: Heat shock protein HSP 90-beta (Homo sapiens) (UniProt P08238); experiment: Inhibition of Hsp90 in human HeLa cells assessed as downregulation of Hsp90 protein expression at 5 uM to 50 uM after 30 hours by Western blotting analysis relative to DMSO-treated control; format: cell-based; method in brief: as §3
[6] = molecular target: Heat shock protein HSP 90-beta (Homo sapiens) (UniProt P08238); experiment: Inhibition of Hsp90 (unknown origin) at 50 uM preincubated for 1 hr followed by denatured luciferase addition measured at 30 mins by bright glo luciferase refolding assay in presence of Hsp70/Hsp40/HOP relative to control; method in brief: as §2
[7] = molecular target: Heat shock protein HSP 90-beta (Homo sapiens) (UniProt P08238); experiment: Inhibition of Hsp90 (unknown origin) at 50 uM preincubated for 1 hr followed by denatured luciferase addition measured at 90 mins by bright glo luciferase refolding assay in presence of Hsp70/Hsp40/HOP relative to control; method in brief: as §2
[8] = molecular target: Heat shock protein HSP 90-beta (Homo sapiens) (UniProt P08238); experiment: Inhibition of Hsp90 in human HeLa cells assessed as downregulation of FKBP52 protein level at 50 uM after 30 hours by Western blotting analysis; format: cell-based
Method in brief: (§4)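 HeLa cells treated at 5μM and 50μM; lysates western blotted for FKBP51, FKBP52 and glucocorticoid receptor; bands normalized to GAPDH and compared with DMSO control; n≥3, mean±SEM.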

[9] = molecular target: Heat shock protein HSP 90-beta (Homo sapiens) (UniProt P08238); experiment: Inhibition of Hsp90 in human HeLa cells assessed as change in Hsp70 protein expression at 5 uM to 50 uM after 30 hours by Western blotting analysis; format: cell-based; method in brief: as §3
[10] = molecular target: Heat shock protein HSP 90-beta (Homo sapiens) (UniProt P08238); experiment: Binding affinity to human Hsp90 assessed as inhibition of interaction with His/GST-tagged recombinant co-chaperone TOM70 at 10 uM preincubated for 1 hr followed by co-chaperone addition measured after 1 hr by Western blotting analysis; method in brief: as §1
[11] = molecular target: T1, Heat shock protein HSP 90 (Oryctolagus cuniculus) (UniProt P11500); experiment: Inhibition of Hsp90 in rabbit reticulocyte lysate at 50 uM measured at 90 mins by bright glo luciferase refolding assay relative to control
T1 sequence (whole entry): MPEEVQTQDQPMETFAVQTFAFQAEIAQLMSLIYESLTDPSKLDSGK
Method in brief: (§5)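 Heat-denatured firefly luciferase incubated in rabbit reticulocyte lysate, the complete lysate system; compound at 50μM; refolding followed over time by luciferase activity relative to control; n=3, mean±SEM.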

[12] = molecular target: Heat shock protein HSP 90-beta (Homo sapiens) (UniProt P08238); experiment: Inhibition of Hsp90 in human HeLa cells assessed as change in FKBP51 protein level at 50 uM after 30 hours by Western blotting analysis; format: cell-based; method in brief: as §4
[13] = molecular target: T1, Heat shock protein HSP 90 (Oryctolagus cuniculus); experiment: Inhibition of Hsp90 in rabbit reticulocyte lysate at 50 uM measured at 60 mins by bright glo luciferase refolding assay relative to control; method in brief: as §5
[14] = molecular target: Heat shock protein HSP 90-beta (Homo sapiens) (UniProt P08238); experiment: Inhibition of Hsp90 (unknown origin) at 50 uM preincubated for 1 hr followed by denatured luciferase addition measured at 120 mins by bright glo luciferase refolding assay in presence of Hsp70/Hsp40/HOP relative to control; method in brief: as §2
[15] = molecular target: T1, Heat shock protein HSP 90 (Oryctolagus cuniculus); experiment: Inhibition of Hsp90 in rabbit reticulocyte lysate at 50 uM measured at 15 mins by bright glo luciferase refolding assay relative to control; method in brief: as §5
[16] = molecular target: T1, Heat shock protein HSP 90 (Oryctolagus cuniculus); experiment: Inhibition of Hsp90 in rabbit reticulocyte lysate at 50 uM measured at 30 mins by bright glo luciferase refolding assay relative to control; method in brief: as §5
[17] = molecular target: T1, Heat shock protein HSP 90 (Oryctolagus cuniculus); experiment: Inhibition of Hsp90 in rabbit reticulocyte lysate at 50 uM measured at 75 mins by bright glo luciferase refolding assay relative to control; method in brief: as §5
[18] = molecular target: Heat shock protein HSP 90-beta (Homo sapiens) (UniProt P08238); experiment: Inhibition of Hsp90 (unknown origin) at 50 uM preincubated for 1 hr followed by denatured luciferase addition measured at 105 mins by bright glo luciferase refolding assay in presence of Hsp70/Hsp40/HOP relative to control; method in brief: as §2
[19] = molecular target: Heat shock protein HSP 90-beta (Homo sapiens) (UniProt P08238); experiment: Binding affinity to human Hsp90 assessed as inhibition of interaction with His/GST-tagged recombinant co-chaperone Cyp40 at 10 uM preincubated for 1 hr followed by co-chaperone addition measured after 1 hr by Western blotting analysis; method in brief: as §1
[20] = molecular target: Heat shock protein HSP 90-beta (Homo sapiens) (UniProt P08238); experiment: Inhibition of Hsp90 (unknown origin) at 50 uM preincubated for 1 hr followed by denatured luciferase addition measured at 45 mins by bright glo luciferase refolding assay in presence of Hsp70/Hsp40/HOP relative to control; method in brief: as §2
[21] = molecular target: Heat shock protein HSP 90-beta (Homo sapiens) (UniProt P08238); experiment: Inhibition of Hsp90 (unknown origin) at 50 uM preincubated for 1 hr followed by denatured luciferase addition measured at 15 mins by bright glo luciferase refolding assay in presence of Hsp70/Hsp40/HOP relative to control; method in brief: as §2
[22] = molecular target: T1, Heat shock protein HSP 90 (Oryctolagus cuniculus); experiment: Inhibition of Hsp90 in rabbit reticulocyte lysate at 50 uM measured at 45 mins by bright glo luciferase refolding assay relative to control; method in brief: as §5
[23] = molecular target: Heat shock protein HSP 90-beta (Homo sapiens) (UniProt P08238); experiment: Binding affinity to human Hsp90 assessed as inhibition of interaction with His/GST-tagged recombinant co-chaperone CYP40 up to 10 uM preincubated for 1 hr followed by co-chaperone addition measured after 1 hr by Western blotting analysis
Method in brief: (§6)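 In vitro binding assay: pure native hsp90 combined with individual purified TPR co-chaperones (Unc45, CHIP, TOM70, Cyp40, FKBP51, FKBP52), with compound added in increasing amounts up to 5 or 10 μM. Co-chaperone–hsp90 association was scored against the compound-free condition.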

[24] = molecular target: Heat shock protein HSP 90-beta (Homo sapiens) (UniProt P08238); experiment: Inhibition of Hsp90 in human HeLa cells assessed as downregulation of FKBP52 protein level at 40 uM after 30 hours by Western blotting analysis in presence of proteasome inhibitor MG-132; format: cell-based
[25] = molecular target: Heat shock protein HSP 90-beta (Homo sapiens) (UniProt P08238); experiment: Inhibition of Hsp90 in human HeLa cells assessed as downregulation of glucocorticoid receptor protein level at 40 uM after 30 hours by Western blotting analysis in presence of proteasome inhibitor MG-132; format: cell-based
[26] = molecular target: Heat shock protein HSP 90-beta (Homo sapiens) (UniProt P08238); experiment: Binding affinity to human Hsp90 assessed as inhibition of interaction with His/GST-tagged recombinant co-chaperone TOM70 up to 10 uM preincubated for 1 hr followed by co-chaperone addition measured after 1 hr by Western blotting analysis; method in brief: as §6
[27] = molecular target: Heat shock protein HSP 90-beta (Homo sapiens) (UniProt P08238); experiment: Inhibition of human Hsp90 assessed as disruption of interaction with recombinant p23 up to 10 uM by Western blotting analysis
[28] = molecular target: Heat shock protein HSP 90-beta (Homo sapiens) (UniProt P08238); experiment: Inhibition of Hsp90 in human HeLa cells assessed as downregulation of FKBP51 protein level at 40 uM after 30 hours by Western blotting analysis in presence of proteasome inhibitor MG-132; format: cell-based
[29] = molecular target: Heat shock protein HSP 90-beta (Homo sapiens) (UniProt P08238); experiment: Inhibition of Hsp90 (unknown origin) at 50 uM preincubated for 1 hr followed by denatured luciferase addition measured after 2 hrs by bright glo luciferase refolding assay in presence of Hsp70/Hsp40/HOP relative to control
Method in brief: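 Purified refolding system: heat-denatured firefly luciferase incubated with 0.5 μM hsp90, 1 μM hsp70, 0.2 μM hsp40 and 0.1 μM HOP plus test agent (1 μM or 50 μM). Luciferase activity was followed over time up to 2 h and expressed relative to control. n=3, mean±SEM.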

[30] = molecular target: Heat shock protein HSP 90-beta (Homo sapiens) (UniProt P08238); experiment: Binding affinity to human Hsp90 assessed as inhibition of interaction with His/GST-tagged recombinant co-chaperone CHIP up to 10 uM preincubated for 1 hr followed by co-chaperone addition measured after 1 hr by Western blotting analysis; method in brief: as §6
[31] = molecular target: Heat shock protein HSP 90-beta (Homo sapiens) (UniProt P08238); experiment: Binding affinity to human Hsp90 assessed as inhibition of interaction with His/GST-tagged recombinant co-chaperone Unc45 up to 10 uM preincubated for 1 hr followed by co-chaperone addition measured after 1 hr by Western blotting analysis; method in brief: as §6
[32] = molecular target: Heat shock protein HSP 90-beta (Homo sapiens) (UniProt P08238); experiment: Binding affinity to human Hsp90 assessed as inhibition of interaction with His/GST-tagged recombinant co-chaperone FKBP51 up to 10 uM preincubated for 1 hr followed by co-chaperone addition measured after 1 hr by Western blotting analysis; method in brief: as §6

Chain of Heat shock protein HSP 90-beta (Homo sapiens) (P08238 whole entry): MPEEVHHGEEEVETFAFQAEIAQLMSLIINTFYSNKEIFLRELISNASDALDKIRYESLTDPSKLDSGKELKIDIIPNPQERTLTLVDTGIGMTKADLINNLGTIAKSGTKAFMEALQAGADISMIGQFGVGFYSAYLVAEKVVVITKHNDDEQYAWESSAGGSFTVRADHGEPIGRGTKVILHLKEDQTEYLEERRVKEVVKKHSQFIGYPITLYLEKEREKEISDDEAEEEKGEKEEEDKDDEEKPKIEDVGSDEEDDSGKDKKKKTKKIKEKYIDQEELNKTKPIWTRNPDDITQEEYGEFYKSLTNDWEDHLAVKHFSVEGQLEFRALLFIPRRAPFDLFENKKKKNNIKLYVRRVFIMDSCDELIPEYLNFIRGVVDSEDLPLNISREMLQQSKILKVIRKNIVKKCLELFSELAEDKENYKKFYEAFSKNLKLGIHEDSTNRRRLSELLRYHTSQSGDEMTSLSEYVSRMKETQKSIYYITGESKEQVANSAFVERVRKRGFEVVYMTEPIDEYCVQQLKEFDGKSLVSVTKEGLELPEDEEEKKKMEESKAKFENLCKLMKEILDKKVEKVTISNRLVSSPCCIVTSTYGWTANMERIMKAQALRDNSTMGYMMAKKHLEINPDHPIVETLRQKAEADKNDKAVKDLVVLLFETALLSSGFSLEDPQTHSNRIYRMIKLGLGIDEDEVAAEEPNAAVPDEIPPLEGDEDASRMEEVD

SMILES | RLU [2] | inhibition [3] | RLU [4] | inhibition [5] | RLU [6] | RLU [7] | inhibition [9] | RLU [11] | RLU [13] | RLU [14] | RLU [15] | RLU [16] | RLU [17] | RLU [18] | RLU [20] | RLU [21] | RLU [22] | other results
CO[C@H]1[C@H](OC(=O)c2ccc(C)[nH]2)[C@H](O)[C@@H](Oc2ccc3c(O)c(NC(=O)c4c[nH]c(C(=O)Nc5c(O)c6ccc(O[C@H]7OC(C)(C)[C@@H](OC)[C@H](OC(=O)c8ccc(C)[nH]8)[C@@H]7O)c(C)c6oc5=O)c4C)c(=O)oc3c2C)OC1(C)C | 497 | 50% | 540 | 50% | 565 | 520 | Active | 25400 | 19200 | 417 | 4670 | 10600 | 22000 | 467 | 498 | 519 | 15500 | inhibition [1]: Active; inhibition [8]: Active; inhibition [10]: Active; inhibition [12]: Active; inhibition [19]: Active
CC(C)C[C@@H]1NC(=O)[C@H](C(C)C)N(C)C(=O)[C@@H](CC(C)C)NC(=O)[C@@H](Cc2ccccc2)NC(=O)[C@@H]([C@H](OCc2ccccc2)c2ccccc2)NC1=O (HELM PEPTIDE1{[O=C([C@H](N[*:1])[C@H](OCc1ccccc1)c1ccccc1)[*:2]].[dF].[dL].[meV].L}$PEPTIDE1,PEPTIDE1,1:R1-5:R2$$$V2.0) | 6340 | 50% | 7810 | 50% | 4360 | 8670 | Active | 29600 | 21800 | 9190 | 5240 | 10800 | 25300 | 8800 | 5700 | 3800 | 16800 | inhibition [23]: Active; inhibition [24]: Active; inhibition [25]: Active; inhibition [26]: Active; inhibition [27]: Active; inhibition [28]: Active; inhibition [29]: 55%; inhibition [30]: Active; inhibition [31]: Active; inhibition [32]: Active
